Screening results (PubChem BioAssay)
Hep lipid drop – hepatic lipid droplet formation modulation. inhibition, % at 6.5 µM. AML12 mouse hepatocytes, oleate lipid droplets, BODIPY imaging. hit rate 0.4% among 240,000;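 active = lipid droplet intensity inhibited by at least 50%, with more than 500 cells counted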
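Assay system: AML12 mouse liver cells | Compound dosing: One dose, 6.5 µM compound | Read-out basis: Droplet intensity reduction, % inhibition | Measured by: Fluorescence imaging, 20x objective, two fields per well | Schedule: Overnight treatment with compound plus oleate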
TNF necrop inh – blocks TNF-alpha induced death of Jurkat FADD-/- cells | hit rate 0.068% among 220,000 | activation (protection from cell death), % at 10 µM | Jurkat FADD-/- TNF necroptosis rescue, ATP luminescence, 24 h; 0 = TNF only, 100 = no-TNF cells;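 active = activation, meaning protection from cell death, of at least 50% relative to plate controls; inactive = activation below 50%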;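 also: necroptosis triggered by 40 ng/mL TNF-alpha added together with compound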
TbHK1 inh – T. brucei hexokinase 1 inhibition. hit rate 0.11% among 220,000. recombinant TbHK1, G6PDH-coupled NADH A340. inhibition, % at 10 µM;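 active = inhibition of 50% or more in the single-dose primary screen; inactive = inhibition below 50%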
RBBP9 inh – human RBBP9 hydrolase inhibition; hit rate 0.2% among 220,000; inhibition, % at 7.94 µM; recombinant RBBP9, FP-Rh probe fluorescence polarization;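 active = inhibition above the campaign mean of all tested compounds plus 3 SD, cut at about 14% in these data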;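 also: plate controls were DMSO wells with RBBP9 for no effect and wells lacking RBBP9 protein for full effect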
Target sequence (O75884 whole entry, looked up): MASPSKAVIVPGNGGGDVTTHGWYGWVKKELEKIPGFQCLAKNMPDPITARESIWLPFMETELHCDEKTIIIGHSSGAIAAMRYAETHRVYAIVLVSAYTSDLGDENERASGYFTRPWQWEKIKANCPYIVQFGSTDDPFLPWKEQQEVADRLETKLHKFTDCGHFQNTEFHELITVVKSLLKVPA
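Material: RBBP9 protein. Amount: RBBP9 at 2.5 µM in dispensed solution, before mixing. Schedule: 30 min then 45 min, 25 °C. Medium: Tris buffer pH 8.0, NaCl, Pluronic. Measured by: fluorescence polarization. Measure: percent inhibition from mP, scaled between DMSO and no-protein wells. Replication: one well per compound.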
PfM18AAP inh-1 – blocks P. falciparum M18 aspartyl aminopeptidase. recombinant PfM18AAP, H-Glu-NHMec fluorogenic cleavage. inhibition, % at 7.35 µM. hit rate 1.2% among 290,000;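 active = inhibition above the campaign mean inhibition over all tested compounds plus 3 SD, cut at about 28% in these data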;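 also: 0% = plate median of test compound wells and 100% = 2 mM ZnCl2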
L929 necroptosis – L929 zVAD cell death inhibition; hit rate 0.38% among 220,000; L929 zVAD necroptosis rescue, ATP luminescence, 24 h; with zVAD 60 µM; viability rescue, % at 10 µM;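 active = activation, scaled between plate controls, above about 75%, limit read from the data; inactive = activation under that limit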;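 also: 0% = zVAD with DMSO and 100% = DMSO alone without zVAD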
PfM18AAP inh-2 – confirmation of Plasmodium falciparum M18 aspartyl aminopeptidase inhibitors; shares compounds with PfM18AAP inh-1; recombinant PfM18AAP, H-Glu-NHMec fluorogenic cleavage; inhibition, % at 7.35 µM; hit rate 28% among 2,400;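 active = mean inhibition over replicate wells above the hit cutoff set for the earlier primary screen, cut at about 29% in these data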;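 also: 0% = median of test compound wells and 100% = 2 mM ZnCl2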
CTSL1 confirm – Cathepsin L (human) inhibition, confirmation; shares compounds with PfM18AAP inh-1; purified cathepsin L1, Z-Leu-Arg-MCA fluorescence; inhibition, % at 5.96 µM; 2,400 tested, under 10 active;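 active = average inhibition across replicates above the hit cutoff set in the earlier primary screen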;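 also: 0% = median of test compound wells and 100% = Z-Phe-Ala-diazomethylketone 1 µM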
Target sequence (P07711 whole entry, looked up): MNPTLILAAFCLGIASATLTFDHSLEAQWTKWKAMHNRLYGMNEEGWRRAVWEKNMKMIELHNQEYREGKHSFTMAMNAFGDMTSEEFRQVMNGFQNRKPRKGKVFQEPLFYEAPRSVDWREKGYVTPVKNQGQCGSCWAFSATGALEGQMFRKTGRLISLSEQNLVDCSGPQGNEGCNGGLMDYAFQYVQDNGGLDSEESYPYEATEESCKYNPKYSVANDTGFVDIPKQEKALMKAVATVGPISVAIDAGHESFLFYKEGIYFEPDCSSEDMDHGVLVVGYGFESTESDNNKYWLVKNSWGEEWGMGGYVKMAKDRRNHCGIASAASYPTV
An asterisk follows results filed as active; . = not tested or not shown. A selection: hits, their analogues and other compounds. The true share with any hit is near 2%.

SMILES	Hep lipid drop	TNF necrop inh	TbHK1 inh	RBBP9 inh	PfM18AAP inh-1	L929 necroptosis	PfM18AAP inh-2	CTSL1 confirm
O=C(NNC(=O)c1ccc[nH]1)Nc1cc(Cl)cc(Cl)c1	-1	3	-5	-4	50*	1	29*	-3
CCn1c(O)c(C=Nc2ccccc2)sc1=S	2	1	8	-13	5	0	.	.
COc1ccc(/C=N\Nc2ccc([N+](=O)[O-])cc2[N+](=O)[O-])c(C(=O)O)c1OC	-6	-1	-18	-3	18	1	.	.
Oc1cccc(/C=N/Nc2cc(N3CCOCC3)nc(N3CCOCC3)n2)c1	-49	6	-41	-5	5	-1	.	.
Cc1cc(NCCCn2ccnc2)n2ncc(-c3ccc(Cl)cc3)c2n1	.	-4	-16	-2	-1	72	.	.
Cc1ccc(NC(=O)Nn2cnnc2)c(C)c1	9	.	.	.	57*	.	36*	0
CC(C)C(NC(=O)c1ccccc1F)C(=O)NCc1ccccc1 (stereo unspecified)	0	.	.	.	-1	.	.	.
COc1cc(C(=O)O[C@H]2C/C(C)=C/CC[C@@]3(C)O[C@@H]3[C@H](O)[C@@H]2C(C)C)cc(OC)c1OC	.	.	.	.	-1	.	.	.
O=C(N/N=C/c1coc2ccc(Cl)cc2c1=O)c1cc(O)cc(O)c1	-2	.	.	.	26	.	.	.
CCCNc1c(NC(=O)c2cccs2)c(=O)oc2ccccc12	4	.	.	.	-5	.	.	.
COc1ccc(CNCc2cc3c(cc2[N+](=O)[O-])OCO3)cc1	-5	.	.	.	38*	.	-15	-2
Cc1ccccc1N(C(=O)c1snc(C(N)=O)c1N)C(C(=O)NC1CCCC1)c1ccco1 (stereo unspecified)	-21	.	.	.	2	.	.	.
CC(=O)N1CCC(=NNC(=O)CSc2cc(C)c(Br)cc2C)CC1	0	1	-1	-7	0	1	.	.
N#CC1=C(N)Oc2n[nH]c(-c3cccnc3)c2C1c1ccc([N+](=O)[O-])o1 (stereo unspecified)	9	-4	-13	2	33*	0	-36	-5
CCNCc1ccccc1OCc1ccccc1	-4	1	-3	-5	0	1	.	.
Cc1n[nH]c(=S)n(NC(=O)CC(=O)Nn2c(=S)[nH]nc(C)c2=O)c1=O	9	0	-17	-9	42*	1	7	-2
COc1cc(/C=C2\SC(=S)N(C(C(=O)O)c3ccccc3)C2=O)ccc1O (stereo unspecified)	2	-1	-18	-105	23	0	.	.
COc1ccc(N2C(=O)CC(SCc3ccc(Cl)cc3)C2=O)cc1 (stereo unspecified)	6	6	-3	-6	-15	1	.	.
O=c1c2ccccc2sn1-c1cc(S(=O)(=O)N2CCOCC2)ccc1N1CCCC1	-27	-3	27	10	41*	-1	27	-1
O=C(Nc1cc(Cl)ccc1Cl)Nn1cnnc1	2	.	.	.	87*	.	89*	5
O=C(Cn1cnc([N+](=O)[O-])n1)c1ccc(O)c(O)c1	19	.	.	.	38*	.	14	0
O=C(CCC1CCCNC1)c1ccccc1 (stereo unspecified)	4	.	.	.	-16	.	.	.
O=C(c1cccs1)N(c1ccc(Br)cc1)C1C=CS(=O)(=O)C1 (stereo unspecified)	-3	1	8	-2	1	-1	.	.
CNC(=O)NC(=O)CSc1ccc(NC(C)=O)cc1	.	-2	2	-6	-5	0	.	.
COc1ccc(/C=N/Nc2nnc(C)n2N)cc1OC	-10	-1	-16	-8	26	2	.	.
SMILES	Hep lipid drop	TNF necrop inh	TbHK1 inh	RBBP9 inh	PfM18AAP inh-1	L929 necroptosis	PfM18AAP inh-2	CTSL1 confirm
CCC(=O)n1nc(NCc2ccc(OC)c(OC)c2)nc1NCc1ccc(OC)c(OC)c1	-6	-3	-9	-2	38*	0	-9	-3
CCCN(CC(=O)Nc1ccccc1OC)C(=O)c1ccc(=O)[nH]c1	6	.	.	.	1	.	.	.
COc1ccc(OC)c(S(=O)(=O)N2c3cc(F)ccc3CCC2C)c1 (stereo unspecified)	-50	-2	0	2	2	0	.	.
CC[n+]1c(/C=C(\C)SC)sc2ccccc21	.	-23	-24	-3	44*	1	-25	4
CCOC(=O)NC1(Nc2ccc(C)cc2)Oc2ccccc2O1	14	-11	-2	-3	58*	7	60*	-3
O=c1[nH]c(=S)[nH]nc1Cc1ccccc1	.	0	-2	-13	38*	1	-30	-7
O=C(NNC(=S)Nc1ccccc1)NNC(=S)Nc1ccccc1	1	0	-1	-2	39*	3	60*	-5
Cc1ccccc1NC(=O)CSC1=C(C#N)C(c2ccsc2)CC(=O)N1 (stereo unspecified)	4	-1	13	-8	2	0	.	.
Cc1occc1C(=O)Nc1nnc(-c2cccs2)s1	2	1	-17	-4	1	34	.	.
Cc1ccsc1-c1n[nH]c(=S)n1CC(C)C	18	0	-2	-5	34*	0	-13	5
CCCC(C)c1nnc(NC(=O)C2CC(=O)N(CCc3ccc(F)cc3)C2)s1 (stereo unspecified)	-67	.	.	.	41*	.	-9	0
CCCC[n+]1c(C)sc2ccc(C)cc21	-3	-2	3	-6	7	0	.	.
N#CCC(=O)N/N=C/c1ccc(OCC(=O)Nc2ccc(F)cc2)cc1	4	1	-3	-19	42*	0	-45	4
N#Cc1c(Cl)nsc1NN	29	-2	-4	-4	39*	0	29*	-1
Cc1nc2ccc(S(=O)(=O)NCC(=O)NC(C)c3ccccc3)cc2s1 (stereo unspecified)	1	-1	-7	2	33*	0	-31	3
COc1ccccc1NS(=O)(=O)c1ccc(NC(C)=O)cc1	4	-1	-5	9	68*	0	-51	-2
Cc1cc(=O)[nH]c(N/N=C/c2ccccc2Cl)n1	9	.	.	.	12	.	.	.
CCCc1nc2ccccc2c(C(=O)OCC(=O)NCc2ccc3c(c2)OCO3)c1CC	36	10	6	-7	4	0	.	.
Cc1ncc(CO)c(/C=N/NC(=O)c2ccccc2Br)c1O	-19	-2	-17	1	35*	4	-14	4
CC12CCC(C/C1=N/OC(=O)c1cccc([N+](=O)[O-])c1)C2(C)C (stereo unspecified)	14	0	1	-6	1	4	.	.
Cc1[nH]c(=S)c(C#N)c(C)c1CCC#N	8	0	-20	-7	38*	1	37*	1
O=C(Cc1ccc(Cl)cc1)NNC(=S)NC(=O)c1cccnc1	-2	0	2	-5	50*	-1	-16	3
COc1cc(/C=C/C(=O)O)cc(S(=O)(=O)Nc2ccc3nc(C)sc3c2)c1OC	23	0	-5	-4	38*	0	-6	2
